Among all 360,000 compounds or so, about 3,600 (1%) were called active. Many of the other results were omitted from the sample, so actives are more common in it than they were. Values without a mark were called inactive.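 Rule for the calls: active = activation above the mean activation of all test compounds in the run plus 3 SD (cut at about 38% in these data); inactive = the rest.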
Target: Trace amine-associated receptor 1 (Homo sapiens) (UniProt Q96RJ0)
Test: activators of TAAR1 calcium mobilization – Fluo-8 calcium fluorescence, CHO RD-HGA16 cells, primary screen (AID 624467)
Settings: CHO RD-HGA16 TAAR1, Fluo-8 calcium fluorescence; at 3 µM; hits give high values; vehicle wells 0%, saturating PEA agonist 100%
Summary of the method: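 Assay system: CHO-derived RD-HGA16 cells with stable Gα16 and human TAAR1; timing: 17-24 h seeding, 75 min 37 °C dye, 30 min RT; read-out: % activation from peak over basal fluorescence ratio, DMSO-to-PEA scaled; measured by: kinetic Fluo-8 calcium fluorescence; benchmarks: low control DMSO, high control PEA (EC100); doses: 3 µM single concentration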

Sequence of Trace amine-associated receptor 1 (Homo sapiens) (Q96RJ0 whole entry, looked up): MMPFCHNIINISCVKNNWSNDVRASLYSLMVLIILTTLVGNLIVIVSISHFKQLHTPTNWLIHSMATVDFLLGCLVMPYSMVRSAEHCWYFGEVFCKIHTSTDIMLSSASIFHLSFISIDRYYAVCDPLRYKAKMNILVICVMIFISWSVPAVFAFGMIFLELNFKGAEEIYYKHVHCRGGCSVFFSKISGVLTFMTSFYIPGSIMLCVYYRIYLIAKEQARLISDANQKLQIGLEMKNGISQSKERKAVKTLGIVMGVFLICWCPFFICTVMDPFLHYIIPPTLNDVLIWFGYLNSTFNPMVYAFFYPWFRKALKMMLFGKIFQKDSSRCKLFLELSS

In order of falling activation:
1. NCCCNC(=S)NCCCN(Cc1ccc(Cl)cc1)c1ccc(Br)cn1  24.3%
2. COCCN1C(=O)N(c2ccc(Cl)cc2)C(=O)C1CC(=O)Nc1cc(OC)cc(OC)c1 (configuration not stated)  18.5%
3. COC(=O)C1=C(C)N(Cc2ccc(C(F)(F)F)cc2)C(=NCc2ccc(C(F)(F)F)cc2)NC1c1cccc(Cl)c1 (configuration not stated)  16.8%
4. CCCCn1c(-c2cccc(C)c2)nc2cc3[nH]c(=O)c(C(C)C)nc3cc21  14.7%
5. C[C@H](O)[C@@H]1C(=O)N2CCc3c([nH]c4c(-c5ccc6c(c5)OCO6)cccc34)[C@@H]2C[C@@H]1N(C)C(=O)c1ccco1  14.6%
6. CCCN1C(=O)C(Cc2nc3ccccc3c(=O)n2-c2ccccc2)c2cc(C)ccc21 (configuration not stated)  13.8%
7. NC(=O)c1oc2ccccc2c1NC(=O)Cc1ccccc1  10.1%
8. COc1ccc(OCC(O)CNC(=O)Nc2ccc(Cl)cc2)cc1 (configuration not stated)  9.53%
9. CC(C)(C)Nc1c(N)c(=O)oc2ccccc12  9.39%
10. Cc1ccc(O)c(/C=N/NC(=O)COc2ccc3c(C)cc(=O)oc3c2)c1  6.72%
11. CCC(C)C(N=C1NS(=O)(=O)c2ccccc21)C(=O)N1CCC(C)CC1 (configuration not stated)  5.5%
12. O=C(CCC1CCCN(Cc2ccc(O)c(Cl)c2)C1)NCc1ccccc1F (configuration not stated)  5.41%
13. CCOc1ccc(OCCSc2nc3ccccc3n2CC(=O)O)cc1  3.64%
14. O=[N+]([O-])c1ccc2[nH]c3c(c2c1)CCCC3O (configuration not stated)  2.87%
15. COc1ccc(NC(=S)N2CCc3cc(OC)c(OC)cc3C2)cc1  2.44%
16. COc1ccccc1N1CC(C(=O)Nc2ccc(S(=O)(=O)N3CCOCC3)cc2)CC1=O (configuration not stated)  1.9%
17. Cc1noc(C)c1COC(=O)Cn1c(C)nc2ccccc21  1.89%
18. COc1ccc(OC)c(NC(=O)CSc2nc3cccnc3n2C)c1  1.87%
19. CCN(CC)P(=O)(Nc1ccc(SC(F)F)cc1)c1ccc(N(C)C)cc1NC(=O)c1ccco1 (configuration not stated)  1.83%
20. COC(=O)[C@]12C[C@H](CC(=O)N3CCN(C(=O)C4CC4)CC3)C(=O)N(Cc3ccc4c(c3)OCO4)C1=C[C@H](C(C)(C)C)O[C@@H]2C  1.35%
21. Cc1ccsc1C(=O)NNC(=O)COc1ccc(Br)cc1  1.12%
22. COC(=O)C1=C(C)N(Cc2cccc(C(F)(F)F)c2)C(=NCc2ccccc2)NC1c1ccccc1C(F)(F)F (configuration not stated)  1.05%
23. OC[C@H]1O[C@@H](c2nc(-c3nc(-c4ccc(F)cc4)no3)cs2)[C@H](O)[C@@H](O)[C@H]1O  0.88%
24. COc1ccc(C)cc1NC(=S)N1CCOCC1  0.86%
25. NS(=O)(=O)c1ccc(NC(=S)NC(=O)c2cccnc2)cc1  0.75%
26. COc1ccccc1-c1ccc([C@@H]2C[C@H]3[C@H](CON3C)CN2S(=O)(=O)c2cc(Cl)cc(Cl)c2)cc1  0.17%
27. C=CCN=C1NC(c2cccc(C(F)(F)F)c2)C(C(=O)OC)=C(C)N1C (configuration not stated)  -0.19%
28. Cc1ccc(C(=O)CCC(=O)N(C)CC(=O)Nc2c(Cl)cccc2Cl)cc1  -0.39%
29. Cc1cccc(OCCNC(=S)NC(=O)c2cccnc2)c1  -0.63%
30. COC(=O)[C@]12C[C@H](CC(=O)NCc3ccc(OC)c(OC)c3)C(=O)N(Cc3ccccc3)C1=C[C@H](C(C)C)O[C@@H]2C1CC1  -0.82%
31. CCOC(=O)Cn1c2c(n(-c3ccc(F)cc3)c1=O)C=C(c1ccccc1)[C@@H](C)C(C(=O)N(C)C1CCCCC1)=C2  -1.16%
32. CCCCCCCCN1C(=O)[C@@H](CC(=O)NCCCC)C[C@@]2(C(=O)OC)C1=C[C@H](C(C)(C)C)O[C@@H]2C  -1.86%
33. CCCCCCCCN1C(=O)[C@@H](CC(=O)N2CCN(C(=O)OCC)CC2)C[C@@]2(C(=O)OC)C1=C[C@H](C1CCCC1)O[C@@H]2C  -2.04%
34. COC(=O)[C@]12C[C@H](CC(=O)NCc3ccc(C)o3)C(=O)N(CCC3=CCCCC3)C1=C[C@H](C(C)(C)C)O[C@@H]2C  -2.27%

In the case of `COc1ccc(OC)c(NC(=S)N2CCc3ccccc3C2)c1`, the activation is reported as 69.4% (active).
`CCCc1nc2c(c(=O)c3ccccc3n2C)c(=O)n1C1CCCCCC1` was tested, and the activation was 46.7% (active).
In the case of `Nc1c(NCCc2ccccc2)c2ccccc2oc1=O`, the activation is reported as 88.1% (active).
With `O=C(/C=C/c1ccc(F)cc1)NC(=S)NNC(=O)c1cccnc1` the activation was 39.6% (active).
For `Cc1ccc(O)c(NC(=S)NC(=O)COc2ccc(Br)cc2)c1`, the activation was 108% (active).
`CCCCCCCCCCOC(=O)Cn1c(COc2ccc(C)cc2)[n+](C)c2ccccc21` was tested, and the activation was 74.1% (active).
In the case of `S=C(NCCCc1cnc[nH]1)NCCCN(Cc1ccc(Cl)c(Cl)c1)c1ccc(Br)cn1`, the activation is reported as 44.3% (active).
For `OC(CNCCc1ccc(Cl)cc1Cl)COc1ccccc1` (configuration not stated), the activation was 86% (active).

Reference: PubChem BioAssay AID624467 (The Scripps Research Institute Molecular Screening Center, 2012)
